# Hits are enriched below; roughly 5.8% of the tested compounds scored in any of these assays.
# IDH1 R132H inh: IDH1 R132H (human) inhibition. hit rate 0.18% among 70,000. inhibition, % at 10 µM. O75874. IDH1 R132H reductase, diaphorase/resazurin fluorescence, 60 min. AID 624101; in the data active = inhibition above about 34%; inconclusive = no clear call, values can overlap the other calls; inactive = below about 11%;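 note: 0% = DMSO and 100% = no enzyme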
# Target sequence (O75874 whole entry R132H): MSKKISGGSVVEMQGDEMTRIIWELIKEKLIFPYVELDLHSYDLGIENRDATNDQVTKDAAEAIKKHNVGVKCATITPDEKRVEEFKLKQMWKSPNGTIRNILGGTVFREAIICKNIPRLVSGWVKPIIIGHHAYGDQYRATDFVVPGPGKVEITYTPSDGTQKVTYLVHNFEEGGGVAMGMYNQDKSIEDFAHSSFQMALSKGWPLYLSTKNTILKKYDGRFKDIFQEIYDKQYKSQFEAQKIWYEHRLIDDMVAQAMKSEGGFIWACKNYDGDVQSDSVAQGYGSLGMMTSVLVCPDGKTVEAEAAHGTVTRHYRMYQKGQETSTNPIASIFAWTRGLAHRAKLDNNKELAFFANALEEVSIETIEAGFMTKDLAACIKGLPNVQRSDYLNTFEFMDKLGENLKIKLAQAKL
# Pf Dd2 growth: P. falciparum Dd2 growth inhibition | SYBR Green, 72 h; active compounds read low | activity change, % at 10 µM | hit rate 2.3% among 94,000 | AID 1159554; in the data active = activity change below about -80%; inconclusive = no clear call, values can overlap the other calls
# T cruzi growth-1: blocks T. cruzi growth in NIH3T3 culture; T. cruzi beta-gal in NIH3T3, GalScreen luminescence, 90 h; inhibition, % at 8.34 µM; hit rate 5.9% among 77,000; AID 624255;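 active = mean inhibition above about 93%, with at least 55% of replicates each passing it, limit read from the data, passing the limit was not always enough; inconclusive = only one of those two conditions holds; inactive = neither condition holds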
# KDM4C inh: inhibitors of human demethylase GASC-1 KDM4C; GST-KDM4C 2-372, H3K9me3 peptide, LANCE TR-FRET; inhibition, % at 12.5 µM; hit rate 0.15% among 96,000;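 active = mean replicate inhibition above about 25%, with at least 55% of replicates also reaching it, limit read from the data, passing the limit was not always enough; inconclusive = only one of those two conditions met; inactive = neither condition met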
#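 Assay system: GST-GASC-1 enzyme fragment 2-372 | Amount: 10 nM enzyme | Medium: HEPES buffer, pH 7.5, plus ascorbate | Reagent: H3K9me3 peptide substrate, Fe(II), 2-oxoglutarate | Doses: Single-point compound screen | Incubation: 30 min demethylation and 1 h detection at room temperature | Measured by: LANCE TR-FRET, excitation 340 nm, emissions 618 and 671 nm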
# T cruzi growth-2: Trypanosoma cruzi proliferation inhibition | shares compounds with T cruzi growth-1 | T. cruzi beta-gal in NIH3T3, GalScreen luminescence, 90 h | inhibition, % at 8.35 µM | hit rate 72% among 5,600;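 active = mean replicate inhibition above about 95% and at least 55% of replicates individually reaching it, limit read from the data; inconclusive = only one of the two criteria is met; inactive = neither criterion is met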
# T cruzi growth-3: inhibitors of T. cruzi proliferation; shares compounds with T cruzi growth-1; T. cruzi beta-gal in NIH3T3, GalScreen luminescence, 90 h; inhibition, % at 2.09 µM; hit rate 21% among 5,600;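 active = mean inhibition above about 95%, with at least 55% of replicates also reaching it, limit read from the data; inconclusive = meets just one of the two conditions; inactive = meets neither condition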;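 note: plate controls were neutral control median for no effect and positive control median for full effect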
# 3T3 cytotox: cytotoxicity in mouse NIH/3T3 fibroblasts; shares compounds with T cruzi growth-1; NIH/3T3 viability, CellTiter-Glo ATP luminescence, 90 h; cytotoxicity (signal decrease), % at 8.35 µM; hit rate 14% among 5,600; AID 651742;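 active = mean signal decrease across replicates above about 35% based on untreated-well scatter, with enough replicates individually passing, limit read from the data; inconclusive = no rule stated though some were filed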;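 note: 0% = median of neutral control wells and 100% = median of positive control wells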
# NIH3T3 tox 2: kills mouse NIH/3T3 fibroblasts; inhibition, % at 24.9 µM; NIH/3T3 viability, CellTiter-Glo ATP luminescence, 90 h; hit rate 56% among 5,600; AID 651744; shares compounds with T cruzi growth-1;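 active = mean loss of cell viability signal at or above a set limit, and enough replicates individually reaching it; inconclusive = meets only the mean limit or only the replicate share; inactive = meets neither condition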;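 note: 0% = median of neutral control wells and 100% = median of positive control wells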
# The depositor's hits bear a star; u = inconclusive; x = not tested or not shown; + = active, no number.
SMILES,IDH1 R132H inh,Pf Dd2 growth,T cruzi growth-1,KDM4C inh,T cruzi growth-2,T cruzi growth-3,3T3 cytotox,NIH3T3 tox 2
C[C@@H]1CCCCO[C@@H](CN(C)Cc2ccc(Cl)c(Cl)c2)[C@H](C)CN([C@@H](C)CO)C(=O)c2cc(NC(=O)Nc3cccc4ccccc34)ccc2O1,x,-48,126*,-1,110*,112*,16,1
CCCN(C)C[C@@H]1OCCCC[C@H](C)Oc2ccc(NC(=O)Nc3ccc(F)cc3)cc2C(=O)N([C@@H](C)CO)C[C@@H]1C,x,-63,95*,-1,99*,83,10,16
CC(=O)N1[C@@H]2Cn3c(ccc(/C=C/c4ccccc4)c3=O)[C@H]1[C@@H](C(=O)N(C)C)[C@@H]2CO,x,x,+,-1,68,-8,0,-3
CCNC(=O)[C@@H]1[C@@H](CO)[C@@H]2Cn3c(ccc(-c4ccccc4)c3=O)[C@H]1N2CCC(F)(F)F,x,x,84,1,x,x,x,x
COc1ccc(S(=O)(=O)N(C)C[C@@H]2Oc3c(NC(=O)c4cnccn4)cccc3C(=O)N([C@@H](C)CO)C[C@@H]2C)cc1,x,0,41,-2,x,x,x,x
Cc1ccc(S(=O)(=O)NCC[C@H]2CC[C@@H](NC(=O)CC3CC3)[C@H](CO)O2)cc1,0,13,9,1,x,x,x,x
Cc1cccc(-c2ccc([C@H]3[C@H](CO)N4CCCCN(C(=O)c5ccc6c(c5)OCO6)C[C@@H]34)cc2)c1,x,-55,114*,0,103*,49,33,103*
C[C@@H]1CN([C@@H](C)CO)C(=O)c2cccc(NC(=O)CCCCCC(=O)Nc3ccccc3N)c2O[C@H]1CN(C)C,1,-62,x,1,x,x,x,x
CN(C)c1ccc2c(c1)[C@H]1C[C@H](CC(=O)NCc3ccc(Oc4ccccc4)cc3)O[C@H](CO)[C@H]1O2,-2,-90*,135*,9,76,32,-9,56*
COc1ccc(CN(C)C[C@H]2OCCCC[C@@H](C)Oc3ccc(NS(=O)(=O)c4ccccc4)cc3C(=O)N([C@H](C)CO)C[C@H]2C)cc1,x,-55,-18,0,x,x,x,x
N#C[C@@H]1[C@@H](c2ccc(-c3ccc(F)cc3)cc2)[C@@H](CO)N1C(=O)Cc1ccccc1,0,-34,39,-2,x,x,x,x
CCCC#Cc1ccc([C@H]2[C@@H](C#N)N(C(=O)CN3CCOCC3)[C@H]2CO)cc1,x,-14,98*,-1,103*,84,18,u
CCCC#Cc1ccc2c(c1)O[C@H](CN(C)Cc1ccc3c(c1)OCO3)[C@H](C)CN([C@@H](C)CO)S2(=O)=O,0,-79,128*,x,u,112*,29,104*
Cc1ccccc1-c1ccc([C@@H]2[C@H](CO)N3CCCCN(C(=O)Nc4ccc(F)cc4)C[C@@H]23)cc1,x,-25,103*,-2,92,107*,117*,103*
Cc1noc(C)c1NC(=O)Nc1ccc2c(c1)C(=O)N(C)[C@@H]1CC[C@H](CC(=O)N[C@H]3CCN(Cc4ccccc4)C3)O[C@@H]1CO2,x,-19,109*,2,27,8,-4,-1
C[C@H](CO)N1C[C@H](C)[C@@H](CN(C)Cc2ccc(C(F)(F)F)cc2)Oc2ccc(NC(=O)Nc3ccccc3)cc2C1=O,x,-79,51,1,x,x,x,x
C[C@H]1CN([C@@H](C)CO)C(=O)c2cccc(NC(=O)c3ccncc3)c2O[C@H]1CN(C)Cc1ccc(-c2ccccc2)cc1,-4,-38,107,1,x,x,x,x
COCC(=O)Nc1ccc2c(c1)[C@@H]1C[C@H](CC(=O)NCCN3CCCCC3)O[C@H](CO)[C@@H]1O2,-4,10,13,-2,x,x,x,x
O=C(c1ccccc1)N1[C@@H](CO)[C@@H](c2ccccc2)C12CN(CCC(F)(F)F)C2,x,-17,x,-3,x,x,x,x
C[C@@H]1CCCCO[C@H](CN(C)S(=O)(=O)c2ccc(Cl)cc2)[C@H](C)CN([C@@H](C)CO)C(=O)c2cc(NC(=O)Nc3ccc4c(c3)OCO4)ccc2O1,x,-85*,100*,0,105*,113*,-3,11
O=C(C[C@H]1C[C@H]2c3cc(NC(=O)NC4CCCC4)ccc3O[C@H]2[C@H](CO)O1)NCc1ccccc1,0,-15,53,1,x,x,x,x
CC(C)CC#Cc1ccc2c(c1)O[C@@H](CN(C)C(=O)C1CCC1)[C@@H](C)CN([C@H](C)CO)S2(=O)=O,0,-44,76,-1,x,x,x,x
CN1c2ccc(Br)cc2[C@H]2[C@H](CCN2S(=O)(=O)c2cccc(F)c2)[C@H]1CO,x,30,u,0,97*,55,-11,27
C[C@H]1CN([C@@H](C)CO)S(=O)(=O)c2ccc(C#CC3CC3)cc2O[C@H]1CN(C)C(=O)C1CCCCC1,x,-38,100*,1,106*,84,13,51*
C[C@@H]1CN([C@H](C)CO)C(=O)c2cc(NC(=O)CCC(F)(F)F)ccc2O[C@@H](C)CCCCO[C@H]1CN(C)C(=O)Nc1cccc2ccccc12,-2,-69,62,0,x,x,x,x
SMILES,IDH1 R132H inh,Pf Dd2 growth,T cruzi growth-1,KDM4C inh,T cruzi growth-2,T cruzi growth-3,3T3 cytotox,NIH3T3 tox 2
Cc1cc(C(=O)Nc2cccc3c2O[C@@H](CN(C)Cc2ccc(C(F)(F)F)cc2)[C@@H](C)CN([C@@H](C)CO)C3=O)n(C)n1,x,-22,96*,0,79,-7,18,u
C[C@@H]1CN([C@@H](C)CO)C(=O)c2cc(/C=C/c3ccccc3)cnc2O[C@@H]1CN(C)Cc1ccc2c(c1)OCO2,-2,-78,104*,-1,103*,72,18,104*
CC(=O)c1cccc(NC(=O)CSC2=NCCS2)c1,0,x,x,x,x,x,x,x
O=C(N/N=C/c1ccc[nH]1)c1ccccn1,0,x,x,x,x,x,x,x
C[C@H](NC(=O)C[C@@H]1C[C@H]2c3cc(NC(=O)C4CCOCC4)ccc3O[C@H]2[C@H](CO)O1)c1ccccc1,0,2,-14,-1,x,x,x,x
C[C@@H]1CN([C@@H](C)CO)C(=O)c2cc(/C=C/c3ccccc3)cnc2O[C@H]1CN(C)C(=O)Cc1ccccn1,0,-21,101*,-3,103*,99*,14,46*
C[C@H]1CN([C@@H](C)CO)C(=O)c2cccc(NC(=O)Nc3ccc(F)cc3)c2O[C@H]1CN(C)Cc1ccc2c(c1)OCO2,x,-6,-23,0,x,x,x,x
O=C(C[C@H]1CC[C@H]2[C@@H](COC[C@H](O)CN2S(=O)(=O)c2ccccc2)O1)NCC1CCCCC1,x,-40,31,3,x,x,x,x
C[C@H](CO)N1C[C@H](C)[C@H](CN(C)S(=O)(=O)c2ccccc2F)Oc2ncc(C#Cc3ccccc3)cc2C1=O,0,-55,-10,x,x,x,x,x

# High-throughput results from PubChem.
